Calls of active or inactive are those of the source. The calls are words filed in the database; no cut-off is given here.
Columns and labels:
CCRF-CEM [1] = test: Inhibition of RNA synthesis in human CCRF-CEM cells at 5 times IC50 incubated for 24 hrs by BrU incorporation based flow cytometry; assay type: functional
Method in brief: (§1)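 Fixed in 1 % paraformaldehyde/0.05 % NP-40 (15 min at room temperature, then 4 °C overnight). Stained with cross-reacting anti-BrdU plus FITC secondary (45 min each), then PI/RNase A. Flow cytometry; % BrU-positive cells.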

CCRF-CEM [2] = test: Inhibition of DNA synthesis in human CCRF-CEM cells at 5 times IC50 incubated for 24 hrs by BrdU incorporation based flow cytometry; assay type: functional
Method in brief: (§2)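 Fixed in ice-cold 70 % ethanol, DNA denatured in 2 M HCl for 30 min, neutralised with borax. Stained with anti-BrdU plus FITC secondary, then PI/RNase A for 1 h. Flow cytometry; % BrdU-positive cells.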

CCRF-CEM [3] = test: Induction of apoptosis in human CCRF-CEM cells assessed as late apoptotic cells at 5 times IC50 incubated for 24 hrs by Annexin V-FITC and PI staining based flow cytometric analysis (reference value: 0.4 %); assay type: functional
Method in brief: (§3)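 Washed in Ca2+-containing binding buffer, then stained 15 min at room temperature in the dark with Annexin V-FITC and propidium iodide (PI at half the kit-recommended level). Read at once by flow cytometry with a 488 nm laser, ≥10,000 cells. Debris excluded; quadrants viable, early apoptotic, late apoptotic/necrotic, necrotic. Three independent experiments.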

A549 = test: Cytotoxicity against human A549 cells assessed as inhibition of cell growth incubated for 72 hrs by MTS assay; assay type: functional, cell-based; settings: A549, 72 h
Method in brief: (§4)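 MTS assay on eight human cancer lines and two non-tumour fibroblast lines. IC50 is the concentration that inhibits cell growth by 50 %. SD typically up to 15 % of the mean.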

CCRF-CEM [4] = test: Induction of apoptosis in human CCRF-CEM cells assessed as upregulation of BIM expression at 1 to 5 times IC50 incubated for 24 hrs by Western blotting analysis; assay type: functional, cell-based
Method in brief: (§5)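 30 µg protein per lane on SDS-PAGE, transferred to nitrocellulose, blocked in 5 % BSA/TBS-Tween. Primary antibodies overnight at 4 °C (Akt, P-Akt Ser473, STAT-3, caspase-3, PARP, cyclin D, cyclin A, Bcl-xL, Bak, Bid, Bim), then HRP secondary and ECL detection. GAPDH as loading control.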

CCRF-CEM [5] = test: Induction of apoptosis in human CCRF-CEM cells assessed as early apoptotic cells at 1 times IC50 incubated for 24 hrs by Annexin V-FITC and PI staining based flow cytometric analysis (reference value: 2.1 %); assay type: functional; method in brief: as §3
[6] = Cytotoxicity against human K562-Tax cells assessed as inhibition of cell growth incubated for 72 hrs by MTS assay; assay type: functional, cell-based; method in brief: as §4
CCRF-CEM [7] = test: Inhibition of DNA synthesis in human CCRF-CEM cells at 1 times IC50 incubated for 24 hrs by BrdU incorporation based flow cytometry; assay type: functional; method in brief: as §2
CCRF-CEM [8] = test: Induction of cell cycle arrest in human CCRF-CEM cells assessed as increase in accumulation of G0/G1 phase at 1 times IC50 incubated for 24 hrs by RNase/PI staining based flow cytometry; assay type: functional
Method in brief: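 Propidium iodide staining and flow cytometry with a 488 nm laser, ≥10,000 intact cells. Phase proportions compared with untreated cells; SEM of three independent experiments.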

CCRF-CEM [9] = test: Induction of apoptosis in human CCRF-CEM cells assessed as necrotic cells at 1 times IC50 incubated for 24 hrs by Annexin V-FITC and PI staining based flow cytometric analysis (reference value: 0.4 %); assay type: functional; method in brief: as §3
CCRF-CEM [10] = test: Induction of cell cycle arrest in human CCRF-CEM cells assessed as downregulation of Cyclin A expression at 5 times IC50 incubated for 24 hrs by Western blotting analysis; assay type: functional, cell-based; method in brief: as §5
[11] = Metabolic stability in human liver microsomes assessed as parent compound remaining at 2 uM incubated for 15 mins in presence of NADPH by RF-MS analysis; assay type: ADME, Microsome; settings: read-out: Stability
Method in brief: (§6)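 Human plasma stability, plasma protein binding and liver microsome stability, each run in triplicate. Error deviations below 10 %.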

[12] = Metabolic stability in human liver microsomes assessed as parent compound remaining at 2 uM incubated for 30 mins in presence of NADPH by RF-MS analysis; assay type: ADME, Microsome; settings: read-out: Stability; method in brief: as §6
[13] = Cytotoxicity against human BJ cells assessed as inhibition of cell growth incubated for 72 hrs by MTS assay; assay type: toxicity, cell-based; method in brief: as §4
CCRF-CEM [14] = test: Induction of apoptosis in human CCRF-CEM cells assessed as necrotic cells at 5 times IC50 incubated for 24 hrs by Annexin V-FITC and PI staining based flow cytometric analysis (reference value: 0.4 %); assay type: functional; method in brief: as §3
[15] = Stability in human plasma assessed as compound remaining at 2 uM incubated for 30 mins by RF-MS analysis; assay type: ADME, cell-free; settings: read-out: Stability; method in brief: as §6
CEM-DNR = test: Cytotoxicity against human CEM-DNR cells assessed as inhibition of cell growth incubated for 72 hrs by MTS assay; assay type: functional, cell-based; method in brief: as §4
K562 = test: Cytotoxicity against human K562 cells assessed as inhibition of cell growth incubated for 72 hrs by MTS assay; assay type: functional, cell-based; settings: K562, 72 h; method in brief: as §4
CCRF-CEM [16] = test: Induction of cell cycle arrest in human CCRF-CEM cells assessed as downregulation of total STAT3 expression at 1 to 5 times IC50 incubated for 24 hrs by Western blotting analysis; assay type: functional, cell-based; method in brief: as §5
[17] = Metabolic stability in human liver microsomes assessed as parent compound remaining at 2 uM incubated for 60 mins in presence of NADPH by RF-MS analysis; assay type: ADME, Microsome; settings: read-out: Stability; method in brief: as §6
CCRF-CEM [18] = test: Cytotoxicity against human CCRF-CEM cells assessed as inhibition of cell growth incubated for 72 hrs by MTS assay; assay type: functional, cell-based; method in brief: as §4
CCRF-CEM [19] = test: Induction of apoptosis in human CCRF-CEM cells assessed as viable cells at 1 times IC50 incubated for 24 hrs by Annexin V-FITC and PI staining based flow cytometric analysis (reference value: 97.4 %); assay type: functional; method in brief: as §3
[20] = Stability in human plasma assessed as compound remaining at 2 uM incubated for 120 mins by RF-MS analysis; assay type: ADME, cell-free; settings: read-out: Stability; method in brief: as §6
CCRF-CEM [21] = test: Induction of apoptosis in human CCRF-CEM cells assessed as late apoptotic cells at 1 times IC50 incubated for 24 hrs by Annexin V-FITC and PI staining based flow cytometric analysis (reference value: 0.4 %); assay type: functional; method in brief: as §3
CCRF-CEM [22] = test: Inhibition of RNA synthesis in human CCRF-CEM cells at 1 times IC50 incubated for 24 hrs by BrU incorporation based flow cytometry; assay type: functional; method in brief: as §1
HCT 116 TP53(-/-) = test: Cytotoxicity against human HCT116-p53-null cells assessed as inhibition of cell growth incubated for 72 hrs by MTS assay; assay type: functional, cell-based; method in brief: as §4
CCRF-CEM [23] = test: Induction of cell cycle arrest in human CCRF-CEM cells assessed as downregulation of AKT phosphorylation at 5 times IC50 incubated for 24 hrs by Western blotting analysis; assay type: functional, cell-based; method in brief: as §5
CCRF-CEM [24] = test: Induction of apoptosis in human CCRF-CEM cells assessed as viable cells at 5 times IC50 incubated for 24 hrs by Annexin V-FITC and PI staining based flow cytometric analysis (reference value: 97.4 %); assay type: functional; method in brief: as §3
CCRF-CEM [25] = test: Induction of apoptosis in human CCRF-CEM cells assessed as downregulation of caspase-3 expression at 5 times IC50 incubated for 24 hrs by Western blotting analysis; assay type: functional, cell-based; method in brief: as §5
[26] = Stability in human plasma assessed as compound remaining at 2 uM incubated for 15 mins by RF-MS analysis; assay type: ADME, cell-free; settings: read-out: Stability; method in brief: as §6
[27] = Plasma protein binding in human assessed as fraction bound at 10 uM incubated for 4 hrs by rapid equilibrium dialysis based RF-MS analysis; assay type: ADME, cell-free; settings: read-out: PPB (converted); method in brief: as §6
HCT-116 = test: Cytotoxicity against human HCT-116 cells assessed as inhibition of cell growth incubated for 72 hrs by MTS assay; assay type: functional, cell-based; settings: HCT-116, 72 h; method in brief: as §4
[28] = Cytotoxicity against human MRC5 cells assessed as inhibition of cell growth incubated for 72 hrs by MTS assay; assay type: toxicity, cell-based; method in brief: as §4
CCRF-CEM [29] = test: Induction of cell cycle arrest in human CCRF-CEM cells assessed as downregulation of AKT phosphorylation at 1 times IC50 incubated for 24 hrs by Western blotting analysis; assay type: functional, cell-based; method in brief: as §5
CCRF-CEM [30] = test: Induction of cell cycle arrest in human CCRF-CEM cells assessed as downregulation of Cyclin D expression at 1 to 5 times IC50 incubated for 24 hrs by Western blotting analysis; assay type: functional, cell-based; method in brief: as §5
CCRF-CEM [31] = test: Induction of apoptosis in human CCRF-CEM cells assessed as upregulation of BID expression at 1 to 5 times IC50 incubated for 24 hrs by Western blotting analysis; assay type: functional, cell-based; method in brief: as §5
Mitochondrial membrane = test: Induction of mitochondrial membrane potential depolarization in human CCRF-CEM cells assessed as fold increase in fluorescence intensity incubated for 24 hrs by JC-1 staining based flow cytometry; assay type: cell membranes
CCRF-CEM [32] = test: Induction of apoptosis in human CCRF-CEM cells assessed as early apoptotic cells at 5 times IC50 incubated for 24 hrs by Annexin V-FITC and PI staining based flow cytometric analysis (reference value: 2.1 %); assay type: functional; method in brief: as §3
[33] = Stability in human plasma assessed as compound remaining at 2 uM incubated for 60 mins by RF-MS analysis; assay type: ADME, cell-free; settings: read-out: Stability; method in brief: as §6
U2OS = test: Cytotoxicity against human U2OS cells assessed as inhibition of cell growth incubated for 72 hrs by MTS assay; assay type: functional, cell-based; method in brief: as §4

CC(=O)O[C@H]1CC[C@]2(C)[C@H]3CC[C@@H]4[C@H]5[C@H](c6cc7c(c(-c8ccccc8)c6)C(=O)N(c6nccs6)C7=O)CC[C@]5(C(=O)O)CC[C@@]4(C)[C@]3(C)CC[C@H]2C1(C)C
inhibition (INH) (CCRF-CEM [1]): 36.1% | inhibition (INH) (CCRF-CEM [2]): 18.5% | Activity (CCRF-CEM [3]): 3.2% | IC50 (A549): 20.8 µM | Activity (CCRF-CEM [4]): Active | Activity (CCRF-CEM [5]): 5.1% | IC50 [6]: 24.5 µM | inhibition (INH) (CCRF-CEM [7]): 37.2% | Activity (CCRF-CEM [8]): Active; Slight Increased Activity Observed | Activity (CCRF-CEM [9]): 0% | Activity (CCRF-CEM [10]): Active | remaining at 0.25 h, 2 µM [11]: 103% | remaining at 0.5 h, 2 µM [12]: 104% | IC50 at 72 h [13]: 31.7 µM | Activity (CCRF-CEM [14]): 0% | remaining at 0.5 h, 2 µM [15]: 95% | IC50 (CEM-DNR): 30.5 µM | IC50 (K562): 21.4 µM | Activity (CCRF-CEM [16]): Active | remaining at 1 h, 2 µM [17]: 98% | IC50 (CCRF-CEM [18]): 2.52 µM | Activity (CCRF-CEM [19]): 92.3% | remaining at 2 h, 2 µM [20]: 85% | Activity (CCRF-CEM [21]): 2.6% | inhibition (INH) (CCRF-CEM [22]): 28% | IC50 (HCT 116 TP53(-/-)): 18.6 µM | Activity (CCRF-CEM [23]): Active | Activity (CCRF-CEM [24]): 90.8% | Activity (CCRF-CEM [25]): Active | remaining at 0.25 h, 2 µM [26]: 98% | fraction unbound at 4 h, 10 µM [27]: 0.425 | IC50 (HCT-116): 13.1 µM | IC50 at 72 h [28]: 27.8 µM | Activity (CCRF-CEM [29]): Active | Activity (CCRF-CEM [30]): Active | Activity (CCRF-CEM [31]): Active | Activity (Mitochondrial membrane): Dose-dependent-effect | Activity (CCRF-CEM [32]): 6% | remaining at 1 h, 2 µM [33]: 96% | IC50 (U2OS): 16.8 µM
